The values below come from the EternaBench riboswitch data.

In general, apparent Kd refers to the concentration giving half-maximal binding under the conditions of the assay.

The test system of the data set is MS2 coat protein. The experiment in a line: apparent Kd, MS2 coat protein; higher = weaker binding; RNA-MaP array; FMN 200 µM where present. In outline:
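Stalled E. coli RNA polymerase transcribed the designs on Illumina sequencing-chip clusters. SNAP-549-labelled MS2 coat protein was titrated from 0.7 or 1.5 nM, doubling to 3 µM, without and then with constant ligand, in 100 mM Tris-HCl pH 7.5, 80 mM KCl, 4 mM MgCl2, BSA, DTT, yeast tRNA and Tween-20. Per-cluster binding curves were fitted to green signal normalised to red-channel RNA signal and control-cluster median Fmax. The apparent Kd is the median of the filtered fits.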

Setting [1] is: designed as: ON switch for flavin mononucleotide, no ligand.
[2] abbreviates: ligand present: flavin mononucleotide, designed as: ON switch for flavin mononucleotide.
[3] abbreviates: designed as: OFF switch for flavin mononucleotide, no ligand.
[4] abbreviates: ligand present: flavin mononucleotide, designed as: OFF switch for flavin mononucleotide.

On to “AGUUAAUAUCGAGGAUAUGUCUAAACACAUGAGGAUCACCCAUGUAUGUGUAUAGAAGGCGAUAUUAACAGCAUGUUACAUGCA”, for which the “apparent Kd” value reads like this: under setting [1], 28.8 nM; under setting [2], 8.58 nM.

Consider “GUGUACAGAGGAUAUACAGGAGCAUGGAAACAUGCAACUUCACAUGAGGAUCACCCAUGUAGAAGGCUGUACAC”, for which the “apparent Kd” value is, setting by setting: under setting [3], 16 nM; under setting [4], 47.9 nM.

Regarding “CGCGAAAACAUAGGAUAUUGUUACAUGAGGAUCACCCAUGUCAACCAUUUAUCUCAAAUUGUUGACAAGAAGGAUGAGGUCGCG”, the “apparent Kd” value turned out to be 113 nM under setting [1] and 28.4 nM under setting [2].

For “UGAUAGCACAGAGGAUAUGCGUUGUGUUCUCUCUACAUGAGGAUCACCCAUGUAGAAGGCUGUGCUAUCUAAGUCGGAAACGAU”, the “apparent Kd” value by setting is: under setting [3], 8.81 nM; under setting [4], 36.9 nM.

In the case of “CGAAACUACGAGAAGGACAUGUGGUCCUUCAGUUACAUGAGGAUCACCCAUGUAGGAUAUCGUAGUUUCAGGAUCGUGAGAUCU”, the “apparent Kd” value under setting [3] came out at 38.7 nM and the “apparent Kd” value under setting [4] came to 9.81 nM.

Turning to “AUACUAAAUGAAGGAUAUCUAAGCAUAAACCUGAGAGAAGGUCAUUUUUACAUGAGGAUCACCCAUGUUGUGAUUAAUGGGUUA”, the “apparent Kd” value runs as follows: under setting [3], 71.8 nM; under setting [4], 144 nM.

“AUAUAUUAGUUAGGAUAUCUGUAAUUUAUUGAAACAUGAGGAUCACCCAUGUUCAUAAAUUUAUAGGAGAAGGGAUAGAUAUAU”: the “apparent Kd” value by setting is: under setting [1], 5.17 nM; under setting [2], 5.03 nM.

Consider “UAUAUGUCAGGAUAUUAAUUAAGAUGGAAUUUAGUCUUAGUUGAGAAGGGACAUGAGGAUCACCCAUGUUCCUC”, for which the “apparent Kd” value under setting [3] came out at 19.7 nM and the “apparent Kd” value under setting [4] was 159 nM.

Consider “AUGCUUUGUGUAGGAUAUGCAUACGGUACGUAUGCAGAAGGACAUGAGGAUCACCCAUGUAUAUUAUUAUUACAUAUCAUACAU”, for which the “apparent Kd” value under setting [3] turned out to be 35.3 nM and the “apparent Kd” value under setting [4] is 229 nM.

Consider “UGGUACAUGGGAGGAUAUCCUCAAGAGACAUGAGGAUCACCCAUGUAUUAUAUGCCUCUUGGCAUGGAGAAGGCCCAUGUACCU”, for which the “apparent Kd” value stood at 56.2 nM under setting [1] and 55.4 nM under setting [2].

Regarding “GUCAGCUCGUGAGGAUAUACAACACUGCUUCGGCAGUGUAUUAAGAUUACAUGAGGAUCACCCAUGUAGAAGGCACGAGCUGAU”, the “apparent Kd” value under setting [3] is 5.01 nM and the “apparent Kd” value under setting [4] is 6.95 nM.

As for “GGUUGGCGAGGAUAUACAUGAGGAUCACCCAUGUGGUCCUGUGGCUGGUCUUACCUUUGUAGAAGGCGCGGGUC”, the “apparent Kd” value is, setting by setting: under setting [3], 88.4 nM; under setting [4], 93.2 nM.

As to “CUUUUGUGAGGAUAUUAGUAGUAAACGAACAAAAUUAUUACUGAGAAGGCACAUGAGGAUCACCCAUGUUCCUC”, the “apparent Kd” value amounted to 46 nM under setting [3] and 575 nM under setting [4].

Turning to “GUCGUGUGAGGAUAUGAUUAAUAGACGGGAUUGCGACUGCAUCAGAAGGCACAUGAGGAUCACCCAUGUAUGAA”, the “apparent Kd” value runs as follows: under setting [3], 19.4 nM; under setting [4], 63.5 nM.

On to “UCAUACGGUGAGGAUAUCUCCGCUAAAGUGUGUAGAGAAGGCGCUACAUGAGGAUCACCCAUGUUUAUGGGCAG”, for which the “apparent Kd” value was determined as 403 nM under setting [3] and 228 nM under setting [4].

Consider “AAUUCGUUCUAGAAGGUGCAUUUGUUAAACGUGCAAGGAUAUAGACAUGAGGAUCACCCAUGUCUAUGAGACAUCGGCCUCCUG”, for which the “apparent Kd” value was 5.33 nM under setting [3] and 8.23 nM under setting [4].

On to “AAGACUAGAGGAUAUACAUGAGGAUCACCCAUGUAACUGUCAGGUGACUGACGGAAAUGUAGAAGGCUAGUCAA”, for which the “apparent Kd” value turned out to be 16.2 nM under setting [3] and 37.9 nM under setting [4].

Take “AUUUGUAAUACAGGAUAUGUUAGUUUACAGUAGAUUGGUUAUUACUCAACUACAGAAGGGUAGUACAUGAGGAUCACCCAUGUA”: the “apparent Kd” value runs as follows: under setting [1], 20.7 nM; under setting [2], 14.8 nM.

Consider “UCGUACAUUCGAGGAUAUCGGUGAUAAAUAAUACGAGAAGGCGAUUUUAGGCAUAACGCCUUAGACAUGAGGAUCACCCAUGUA”, for which the “apparent Kd” value was determined as 68.1 nM under setting [1] and 55.1 nM under setting [2].

For the sequence “UUUAUAAAGAAAGGAUAUAGUAUAAUAAUUUAAUUAGAAGGUUCACACAUGAGGAUCACCCAUGUAUGAGGAUCACCCAUGUAU”, the “apparent Kd” value is 35.2 nM under setting [3] and 29.1 nM under setting [4].

On to “UACCACCGCACGGACACGCCGAGUCAGGAUAUACAUGAGGAUCACCCAUGUGAAGGCCGGCUCGUGUAGAAGGGACAGGCGUUG”, for which the “apparent Kd” value under setting [3] amounted to 5.43 nM and the “apparent Kd” value under setting [4] was 6.72 nM.

Regarding “AGAUGACAAAGUCAUCUCGCUUUGACAUGAGGAUCACCCAUGUAGGAUAUAUUACUCAAAGAGUAAUAGAAGGACAUGUUUCUG”, the “apparent Kd” value runs as follows: under setting [3], 72.7 nM; under setting [4], 163 nM.

Take “AAACACGGAGGAUAUACAGGUUCGGGAAACCGAACCGGCUGACAUGAGGAUCACCCAUGUAGAAGGCCGAAAUA”: the “apparent Kd” value by setting is: under setting [3], 19.3 nM; under setting [4], 45.8 nM.

For the sequence “UCAUUGGUAGUGAGGAUAUCGGUGUGAUGGAAUGACGAGAAGGCACAUGAGGAUCACCCAUGUAAGAUUGGGCU”, the “apparent Kd” value by setting is: under setting [3], 314 nM; under setting [4], 436 nM.

In the case of “GGGUAAUAUCGAGGAUAUGUCUAGACACAUGAGGAUCACCCAUGUAUGUGUAUAGAAGGCGAUAUUAACAGCAUGUUACAUGGG”, the “apparent Kd” value turned out to be 291 nM under setting [1] and 60.5 nM under setting [2].

Take “AGCUGUGGCCGAGGAUAUCUAAAUUCUCAAAACGAAAUAUAAUCGAACAUGAGGAUCACCCAUGUAGAGAAGGCGGUCUCAGCA”: the “apparent Kd” value was 39 nM under setting [3] and 298 nM under setting [4].

Consider “UGAGUGCGUGUUAGGAUAUGGUUUGGUGUUUCGGGCUAGAAGGGACAUGAGGAUCACCCAUGUAACUGGCGGGU”, for which the “apparent Kd” value runs as follows: under setting [3], 53.3 nM; under setting [4], 51 nM.

As to “AUAGUUUUCAUAGGAUAUUGAAUUAUAUUUAAUCAAGAAGGAUGAAUACAUGAGGAUCACCCAUGUUAACAUGGAUUAAGUAGU”, the “apparent Kd” value by setting is: under setting [3], 20.9 nM; under setting [4], 44.3 nM.

On to “UCCGCUCGAGGAUAUACAUGAGGAUCACCCAUGUUUCCCUGUUGCUUGGCCUCAGGAUGUAGAAGGCGACGCUA”, for which the “apparent Kd” value under setting [3] stood at 17.6 nM and the “apparent Kd” value under setting [4] is 19.8 nM.

On to “AUUGUUAAGUUAGGAUAUAGUAAAAUAAUUUAAUUAGAAGGAGCUCACAUGAGGAUCACCCAUGUAAGAGGAUCACCCAUGUAU”, for which the “apparent Kd” value is, setting by setting: under setting [3], 23.5 nM; under setting [4], 18.9 nM.

For the sequence “GCAGACUUGCUGAAGGUGUUCCACAUGAGGAUCACCCAUGUCAAGGAUAUAACGCGUCCGGCCCGUUAGAAGGUGACAGUUUGC”, the “apparent Kd” value is, setting by setting: under setting [3], 368 nM; under setting [4], 229 nM.

For “AAACAGUACGAGAAGGGCUACAUGAGGAUCACCCAUGUAGACGGUCGUGUGGCAGGAUAUCGAACACACCGAAAACGGUGCGUU”, the “apparent Kd” value stood at 5.32 nM under setting [3] and 7.09 nM under setting [4].

With “UUAAAUCAUGUAGGAUAUGCAUGGCGAAGCUACGCAGAAGGACAUGAGGAUCACCCAUGUGCUAGCGUCUGGAAACAGAUGCAA”, the “apparent Kd” value under setting [3] was found to be 56 nM and the “apparent Kd” value under setting [4] came to 269 nM.

For “GGAGACCUCACAGGAUAUGCUGGACUUUGUCCAGCAGAAGGGUGGACAUGAGGAUCACCCAUGUGGUCUUCCAAAAUAUUUAAU”, the “apparent Kd” value reads like this: under setting [1], 728 nM; under setting [2], 139 nM.

As for “UGGUACUAGGGAGGAUAUGGCAAGAUACAUGAGGAUCACCCAUGUUUAAGAAUGCCGAGAGGCAACUAGAAGGCCCUAGUACCU”, the “apparent Kd” value under setting [1] turned out to be 7.75 nM and the “apparent Kd” value under setting [2] was 4.7 nM.

Consider “UUUUAACAUGAGGAUCACCCAUGUGAGGAUAUCGAAAUUUAUAUUUAUAUUUAUAAUUCGAGAAGGCACAUUUU”, for which the “apparent Kd” value is, setting by setting: under setting [3], 179 nM; under setting [4], 141 nM.
